In ChEMBL document CHEMBL1926550, “Synthesis and antibacterial activity of naphthyridone derivatives containing mono/difluoro-methyloxime pyrrolidine scaffolds” (2012):
Converted amounts (≈) assume the structure as drawn.

Key:
Assay type in all cases: functional
Enterococcus faecium [1] = assay: Antibacterial activity against Enterococcus faecium 09-4 after 18 hrs by two fold serial dilution method; conditions: 09-4, 18 h
In short: (§1)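 Agar two-fold serial dilution in melted Mueller-Hinton agar, final concentrations 128 down to 0.008 μg/mL. Plates inoculated with 10⁴ cfu and incubated at 35 °C for 18 h. MIC taken as the lowest concentration giving no visible growth on the plate.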

Streptococcus pneumoniae = assay: Antibacterial activity against Streptococcus pneumoniae 10-1 after 18 hrs by two fold serial dilution method; conditions: 10-1, 18 h; in short: as §1
Enterococcus faecium [2] = assay: Antibacterial activity against Enterococcus faecium 09-1 after 18 hrs by two fold serial dilution method; conditions: 09-1, 18 h; in short: as §1
Escherichia coli [3] = assay: Antibacterial activity against Escherichia coli 10-2 after 18 hrs by two fold serial dilution method; conditions: 10-2, 18 h; in short: as §1
Klebsiella pneumoniae [4] = assay: Antibacterial activity against Klebsiella pneumoniae 10-3 infected KM mouse systemic infection model assessed as decrease in mouse mortality administered orally twice after 1 and 4 hrs post infection measured up to 7 days; conditions: 10-3, po
In short: (§2)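 Strains grown on MH agar at 35 °C for 18 h, suspended in gastric mucin. Male KM mice (19–21 g), groups of 10, infected intraperitoneally with 0.5 mL at 5–10× MLD. Four oral dose levels per drug at 1 and 4 h post infection. Mortality followed 7 days; ED50 with 95% confidence limits by Bliss method.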

Staphylococcus aureus [5] = assay: Antibacterial activity against methicillin-sensitive Staphylococcus aureus 10-1 after 18 hrs by two fold serial dilution method; conditions: 10-1, 18 h; in short: as §1
Klebsiella pneumoniae [6] = assay: Antibacterial activity against Klebsiella pneumoniae 10-3 after 18 hrs by two fold serial dilution method; conditions: 10-3, 18 h; in short: as §1
[7] = test system: Staphylococcus epidermidis; assay: Antibacterial activity against methicillin-sensitive Staphylococcus epidermidis 10-1 after 18 hrs by two fold serial dilution method; conditions: 10-1, 18 h; in short: as §1
Enterococcus faecalis [8] = assay: Antibacterial activity against Enterococcus faecalis 09-2 after 18 hrs by two fold serial dilution method; conditions: 09-2, 18 h; in short: as §1
Enterococcus faecium [9] = assay: Antibacterial activity against Enterococcus faecium 09-3 after 18 hrs by two fold serial dilution method; conditions: 09-3, 18 h; in short: as §1
Staphylococcus aureus [10] = assay: Antibacterial activity against methicillin-resistant Staphylococcus aureus 10-1 after 18 hrs by two fold serial dilution method; conditions: 10-1, 18 h
In short: (§3)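 Agar two-fold serial dilution in melted Mueller-Hinton agar, 128 to 0.008 μg/mL. Plates inoculated with 10⁴ cfu, incubated 35 °C for 18 h. MIC taken as lowest concentration giving no visible growth on the plate.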

[11] = test system: Staphylococcus epidermidis; assay: Antibacterial activity against methicillin-sensitive Staphylococcus epidermidis 10-2 after 18 hrs by two fold serial dilution method; conditions: 10-2, 18 h; in short: as §1
Enterococcus faecium [12] = assay: Antibacterial activity against Enterococcus faecium 09-5 after 18 hrs by two fold serial dilution method; conditions: 09-5, 18 h; in short: as §1
Staphylococcus aureus [13] = assay: Antibacterial activity against methicillin-sensitive Staphylococcus aureus 10-4 after 18 hrs by two fold serial dilution method; conditions: 10-4, 18 h; in short: as §1
Staphylococcus aureus [14] = assay: Antibacterial activity against methicillin-resistant Staphylococcus aureus 10-3 after 18 hrs by two fold serial dilution method; conditions: 10-3, 18 h; in short: as §3
Klebsiella pneumoniae [15] = assay: Antibacterial activity against Klebsiella pneumoniae 09-2 after 18 hrs by two fold serial dilution method; conditions: 09-2, 18 h; in short: as §1
Pseudomonas aeruginosa [16] = assay: Antibacterial activity against Pseudomonas aeruginosa 10-3 after 18 hrs by two fold serial dilution method; conditions: 10-3, 18 h; in short: as §1
Pseudomonas aeruginosa [17] = assay: Antibacterial activity against Pseudomonas aeruginosa 10-1 infected KM mouse systemic infection model assessed as decrease in mouse mortality administered orally twice after 1 and 4 hrs post infection measured up to 7 days; conditions: 10-1, po; in short: as §2
Staphylococcus aureus [18] = assay: Antibacterial activity against methicillin-resistant Staphylococcus aureus 10-2 infected KM mouse systemic infection model assessed as decrease in mouse mortality administered orally twice after 1 and 4 hrs post infection measured up to 7 days; conditions: 10-2, po; in short: as §2
Enterococcus faecium [19] = assay: Antibacterial activity against Enterococcus faecium 09-6 after 18 hrs by two fold serial dilution method; conditions: 09-6, 18 h; in short: as §1
Pseudomonas aeruginosa [20] = assay: Antibacterial activity against Pseudomonas aeruginosa ATCC 27853 after 18 hrs by two fold serial dilution method; conditions: ATCC 27853, 18 h; in short: as §1
Escherichia coli [21] = assay: Antibacterial activity against Escherichia coli ATCC 25922 after 18 hrs by two fold serial dilution method; conditions: ATCC 25922, 18 h; in short: as §1
Staphylococcus aureus [22] = assay: Antibacterial activity against methicillin-sensitive Staphylococcus aureus 10-5 after 18 hrs by two fold serial dilution method; conditions: 10-5, 18 h; in short: as §1
[23] = test system: Staphylococcus epidermidis; assay: Antibacterial activity against methicillin-resistant Staphylococcus epidermidis 10-2 after 18 hrs by two fold serial dilution method; conditions: 10-2, 18 h; in short: as §3
Escherichia coli [24] = assay: Antibacterial activity against Escherichia coli 09-2 after 18 hrs by two fold serial dilution method; conditions: 09-2, 18 h; in short: as §1
[25] = test system: Staphylococcus epidermidis; assay: Antibacterial activity against methicillin-resistant Staphylococcus epidermidis 10-4 infected KM mouse systemic infection model assessed as decrease in mouse mortality administered orally twice after 1 and 4 hrs post infection measured up to 7 days; conditions: 10-4, po; in short: as §2
Enterococcus faecium [26] = assay: Antibacterial activity against Enterococcus faecium 09-2 after 18 hrs by two fold serial dilution method; conditions: 09-2, 18 h; in short: as §1
Pseudomonas aeruginosa [27] = assay: Antibacterial activity against Pseudomonas aeruginosa 10-1 after 18 hrs by two fold serial dilution method; conditions: 10-1, 18 h; in short: as §1
Staphylococcus aureus [28] = assay: Antibacterial activity against methicillin-resistant Staphylococcus aureus 10-2 after 18 hrs by two fold serial dilution method; conditions: 10-2, 18 h; in short: as §3
Enterococcus faecalis [29] = assay: Antibacterial activity against Enterococcus faecalis 09-1 after 18 hrs by two fold serial dilution method; conditions: 09-1, 18 h; in short: as §1
Staphylococcus aureus [30] = assay: Antibacterial activity against Staphylococcus aureus ATCC 25923 after 18 hrs by two fold serial dilution method; conditions: ATCC 25923, 18 h; in short: as §1
Staphylococcus aureus [31] = assay: Antibacterial activity against methicillin-sensitive Staphylococcus aureus 10-6 after 18 hrs by two fold serial dilution method; conditions: 10-6, 18 h; in short: as §1
Staphylococcus aureus [32] = assay: Antibacterial activity against methicillin-sensitive Staphylococcus aureus 10-2 after 18 hrs by two fold serial dilution method; conditions: 10-2, 18 h; in short: as §1
Staphylococcus aureus [33] = assay: Antibacterial activity against methicillin-sensitive Staphylococcus aureus 10-3 after 18 hrs by two fold serial dilution method; conditions: 10-3, 18 h; in short: as §1
Klebsiella pneumoniae [34] = assay: Antibacterial activity against Klebsiella pneumoniae 10-1 after 18 hrs by two fold serial dilution method; conditions: 10-1, 18 h; in short: as §1
Escherichia coli [35] = assay: Antibacterial activity against Escherichia coli 09-1 after 18 hrs by two fold serial dilution method; conditions: 09-1, 18 h; in short: as §1
Escherichia coli [36] = assay: Antibacterial activity against Escherichia coli 10-2 infected KM mouse systemic infection model assessed as decrease in mouse mortality administered orally twice after 1 and 4 hrs post infection measured up to 7 days; conditions: 10-2, po; in short: as §2
Escherichia coli [37] = assay: Antibacterial activity against Escherichia coli 10-3 after 18 hrs by two fold serial dilution method; conditions: 10-3, 18 h; in short: as §1
Staphylococcus aureus [38] = assay: Antibacterial activity against methicillin-resistant Staphylococcus aureus 10-4 after 18 hrs by two fold serial dilution method; conditions: 10-4, 18 h; in short: as §3
Escherichia coli [39] = assay: Antibacterial activity against Escherichia coli 09-3 after 18 hrs by two fold serial dilution method; conditions: 09-3, 18 h; in short: as §1
Escherichia coli [40] = assay: Antibacterial activity against Escherichia coli 10-1 after 18 hrs by two fold serial dilution method; conditions: 10-1, 18 h; in short: as §1
[41] = test system: Staphylococcus epidermidis; assay: Antibacterial activity against methicillin-resistant Staphylococcus epidermidis 10-4 after 18 hrs by two fold serial dilution method; conditions: 10-4, 18 h; in short: as §3
Pseudomonas aeruginosa [42] = assay: Antibacterial activity against Pseudomonas aeruginosa 10-2 after 18 hrs by two fold serial dilution method; conditions: 10-2, 18 h; in short: as §1
[43] = test system: Staphylococcus epidermidis; assay: Antibacterial activity against methicillin-resistant Staphylococcus epidermidis 10-1 after 18 hrs by two fold serial dilution method; conditions: 10-1, 18 h; in short: as §3

Question: How did the MIC (Enterococcus faecium [1]) turn out when `CO/N=C1\CN(c2nc3c(cc2F)c(=O)c(C(=O)O)cn3C2CC2)CC1CN` (centres undefined) [GEMIFLOXACIN] was run?
Answer: 0.03 µg/mL (≈ 0.077 µM)

Question: What about the MIC (Streptococcus pneumoniae) of the same molecule?
Answer: 0.015 µg/mL (≈ 0.0385 µM)

Question: And the MIC (Enterococcus faecium [2])?
Answer: 16 µg/mL (≈ 41.1 µM)

Question: What about the MIC (Escherichia coli [3]) of the same molecule?
Answer: 0.25 µg/mL (≈ 0.642 µM)

Question: What about the ED50 (Klebsiella pneumoniae [4]) of the same molecule?
Answer: 108 mg/kg

Question: What about the MIC (Staphylococcus aureus [5]) of the same molecule?
Answer: 0.008 µg/mL (≈ 0.0205 µM)

Question: What about the MIC (Klebsiella pneumoniae [6]) of the same molecule?
Answer: 0.5 µg/mL (≈ 1.28 µM)

Question: And the MIC [7]?
Answer: 2 µg/mL (≈ 5.14 µM)

Question: And the MIC (Enterococcus faecalis [8])?
Answer: 4 µg/mL (≈ 10.3 µM)

Question: And the MIC (Enterococcus faecium [9])?
Answer: 4 µg/mL (≈ 10.3 µM)

Question: What about the MIC (Staphylococcus aureus [10]) of the same molecule?
Answer: 16 µg/mL (≈ 41.1 µM)

Question: And the MIC [11]?
Answer: 16 µg/mL (≈ 41.1 µM)

Question: What about the MIC (Enterococcus faecium [12]) of the same molecule?
Answer: 16 µg/mL (≈ 41.1 µM)

Question: What about the MIC (Staphylococcus aureus [13]) of the same molecule?
Answer: 0.015 µg/mL (≈ 0.0385 µM)

Question: And the MIC (Staphylococcus aureus [14])?
Answer: 16 µg/mL (≈ 41.1 µM)

Question: And the MIC (Klebsiella pneumoniae [15])?
Answer: 16 µg/mL (≈ 41.1 µM)

Question: What about the MIC (Pseudomonas aeruginosa [16]) of the same molecule?
Answer: 2 µg/mL (≈ 5.14 µM)

Question: And the ED50 (Pseudomonas aeruginosa [17])?
Answer: 129 mg/kg

Question: What about the ED50 (Staphylococcus aureus [18]) of the same molecule?
Answer: 14.9 mg/kg

Question: What about the MIC (Enterococcus faecium [19]) of the same molecule?
Answer: 0.03 µg/mL (≈ 0.077 µM)

Question: What about the MIC (Pseudomonas aeruginosa [20]) of the same molecule?
Answer: 0.5 µg/mL (≈ 1.28 µM)

Question: And the MIC (Escherichia coli [21])?
Answer: 0.008 µg/mL (≈ 0.0205 µM)

Question: What about the MIC (Staphylococcus aureus [22]) of the same molecule?
Answer: 0.5 µg/mL (≈ 1.28 µM)

Question: What about the MIC [23] of the same molecule?
Answer: 0.5 µg/mL (≈ 1.28 µM)

Question: What about the MIC (Escherichia coli [24]) of the same molecule?
Answer: 32 µg/mL (≈ 82.2 µM)

Question: And the ED50 [25]?
Answer: 24 mg/kg

Question: And the MIC (Enterococcus faecium [26])?
Answer: 16 µg/mL (≈ 41.1 µM)

Question: And the MIC (Pseudomonas aeruginosa [27])?
Answer: 0.25 µg/mL (≈ 0.642 µM)

Question: What about the MIC (Staphylococcus aureus [28]) of the same molecule?
Answer: 0.5 µg/mL (≈ 1.28 µM)

Question: And the MIC (Enterococcus faecalis [29])?
Answer: 2 µg/mL (≈ 5.14 µM)

Question: What about the MIC (Staphylococcus aureus [30]) of the same molecule?
Answer: 0.008 µg/mL (≈ 0.0205 µM)

Question: What about the MIC (Staphylococcus aureus [31]) of the same molecule?
Answer: 0.008 µg/mL (≈ 0.0205 µM)

Question: What about the MIC (Staphylococcus aureus [32]) of the same molecule?
Answer: 2 µg/mL (≈ 5.14 µM)

Question: What about the MIC (Staphylococcus aureus [33]) of the same molecule?
Answer: 0.06 µg/mL (≈ 0.154 µM)

Question: And the MIC (Klebsiella pneumoniae [34])?
Answer: 0.015 µg/mL (≈ 0.0385 µM)

Question: And the MIC (Escherichia coli [35])?
Answer: 16 µg/mL (≈ 41.1 µM)

Question: And the ED50 (Escherichia coli [36])?
Answer: 6.86 mg/kg

Question: What about the MIC (Escherichia coli [37]) of the same molecule?
Answer: 4 µg/mL (≈ 10.3 µM)

Question: And the MIC (Staphylococcus aureus [38])?
Answer: 16 µg/mL (≈ 41.1 µM)

Question: And the MIC (Escherichia coli [39])?
Answer: 16 µg/mL (≈ 41.1 µM)

Question: What about the MIC (Escherichia coli [40]) of the same molecule?
Answer: 16 µg/mL (≈ 41.1 µM)

Question: And the MIC [41]?
Answer: 4 µg/mL (≈ 10.3 µM)

Question: What about the MIC (Pseudomonas aeruginosa [42]) of the same molecule?
Answer: 16 µg/mL (≈ 41.1 µM)

Question: What about the MIC [43] of the same molecule?
Answer: 0.25 µg/mL (≈ 0.642 µM)
